For eight molecules, IC50 results are on record in ChEMBL document CHEMBL4480450, “Cytotoxic Germacrane-Type Sesquiterpene Lactones from the Whole Plant of Carpesium lipskyi” (J Nat Prod, 2019).

Assay [1] relates to HL-60. In words: Cytotoxicity against human HL60 cells after 72 hrs by CCK8 assay. Type of assay: functional, cell-based. The note with it: HL-60, 72 h. The method, boiled down: (§1)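 Cells seeded in 96-well plates and left overnight at 37 °C in humidified 5% CO2. Serial dilutions of the compounds added, then 72 h further incubation. CCK-8 reagent added for the last 4 h and absorbance read at 450 nm.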
On the technique in general: Tetrazolium dyes change colour on reduction, which living cells bring about.

In assay [2] the test system is A549. In words: Cytotoxicity against human A549 cells after 72 hrs by CCK8 assay. Type of assay: functional, cell-based. Particulars: A549, 72 h. The method, boiled down: as §1

What is called IC50 is the midpoint of a concentration-inhibition curve. A low value points to greater potency in that assay. Take `C=C1C(=O)O[C@H]2[C@H]1[C@H](OC(=O)/C(C)=C\C)C(=O)[C@H](C)CCC[C@](C)(O)[C@@H]2OC(=O)C(C)C`: the IC50 is 3 µM in assay [1] and 4.7 µM in assay [2].
As for `C=C1C(=O)O[C@H]2[C@H]1[C@H](OC(=O)C(C)C)C(=O)[C@H](C)CCC[C@](C)(O)[C@@H]2OC(=O)C(C)C`, the results for the IC50 in assay [1] and in assay [2] were 5 µM and 5.2 µM, respectively.
The corresponding values for `C=C1C(=O)O[C@@H]2[C@@H]1[C@H](O)[C@@H](OC(=O)C(C)C)[C@@H](C)CCC(=O)[C@](C)(O)[C@H]2OC(=O)C(C)C` are 5.9 µM and 4 µM.
For `C=C1C(=O)O[C@H]2[C@@H]1[C@@H](OC(=O)CC(C)C)[C@@]1(O)O[C@H](CC[C@H]1C)[C@](C)(O)[C@@H]2OC(=O)C(C)CC` (stereo not given in full), in that order: 5.6 µM and 6.7 µM.
The corresponding values for `C=C1C(=O)O[C@H]2[C@@H]1[C@@H](OC(=O)CC(C)C)[C@@]1(O)O[C@H](CC[C@H]1C)[C@](C)(O)[C@@H]2OC(=O)C(C)C` are 6.2 µM and 10.3 µM.
As to `C=C1C(=O)O[C@H]2[C@@H]1[C@H](OC(=O)CC(C)C)C(=O)[C@H](C)C[C@H]1O[C@@H]1[C@](C)(O)[C@@H]2OC(=O)C(C)C`, the values for the half-inhibitory concentration (IC50) in assay [1] and in assay [2] were 2.8 µM and > 10 µM, respectively.
The corresponding values for `C=C1C(=O)O[C@H]2[C@H]1[C@@H](O)[C@H](OC(=O)CC(C)C)[C@H](C)CCC(=O)[C@](C)(O)[C@@H]2OC(=O)C(C)C` (relative stereo) are 5.5 µM and 6.2 µM.
With `COc1cccc2c1C(=O)c1c(O)c3c(c(O)c1C2=O)C[C@@](O)(C(=O)CO)C[C@@H]3O[C@H]1C[C@H](N)[C@H](O)[C@H](C)O1` [DOXORUBICIN], in assay [2], the IC50 was 0.4 µM.
